Screens from PubChem.
The list is not random: actives were taken first. Their share in the collection is about 2.4%.
M18AAP inhibitor – blocks P. falciparum M18 aspartyl aminopeptidase | AID 1822 | inhibition, % at 7.35 µM | recombinant PfM18AAP, H-Glu-NHMec fluorogenic cleavage | 1.2% of 290,000 active;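 active = inhibition above the campaign mean inhibition over all tested compounds plus 3 SD, cut at about 28% in these data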
APOBEC3G inh – inhibitors of human APOBEC3G DNA deaminase; Q9HC16; recombinant A3G, ssDNA deamination FAM/TAMRA fluorescence; inhibition, % at 20 µM; 0.28% of 330,000 active; AID 493012;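 active = inhibition of at least 40% at 20 µM, with no more than 30% in the related APOBEC3A deaminase screen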
PfG6PD inh – PfG6PD (Plasmodium falciparum) enzyme inhibition; 0.78% of 350,000 active; AID 504690; PfGluPho enzyme, NADPH resazurin-diaphorase fluorescence; inhibition, % at 20 µM;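 active = inhibition reaching at least a set limit at 20 µM in the primary screen, cut at about 59% in these data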
HKDC1 inh – inhibitors of human hexokinase HKDC1; recombinant HKDC1, G6PDH/diaphorase resazurin coupled fluorescence; inhibition, % at 20 µM; AID 493160; Q2TB90; 0.16% of 340,000 active;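 active = inhibition above about 35% when tested at 20 µM, limit read from the data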
Target sequence (Q2TB90 whole entry, looked up): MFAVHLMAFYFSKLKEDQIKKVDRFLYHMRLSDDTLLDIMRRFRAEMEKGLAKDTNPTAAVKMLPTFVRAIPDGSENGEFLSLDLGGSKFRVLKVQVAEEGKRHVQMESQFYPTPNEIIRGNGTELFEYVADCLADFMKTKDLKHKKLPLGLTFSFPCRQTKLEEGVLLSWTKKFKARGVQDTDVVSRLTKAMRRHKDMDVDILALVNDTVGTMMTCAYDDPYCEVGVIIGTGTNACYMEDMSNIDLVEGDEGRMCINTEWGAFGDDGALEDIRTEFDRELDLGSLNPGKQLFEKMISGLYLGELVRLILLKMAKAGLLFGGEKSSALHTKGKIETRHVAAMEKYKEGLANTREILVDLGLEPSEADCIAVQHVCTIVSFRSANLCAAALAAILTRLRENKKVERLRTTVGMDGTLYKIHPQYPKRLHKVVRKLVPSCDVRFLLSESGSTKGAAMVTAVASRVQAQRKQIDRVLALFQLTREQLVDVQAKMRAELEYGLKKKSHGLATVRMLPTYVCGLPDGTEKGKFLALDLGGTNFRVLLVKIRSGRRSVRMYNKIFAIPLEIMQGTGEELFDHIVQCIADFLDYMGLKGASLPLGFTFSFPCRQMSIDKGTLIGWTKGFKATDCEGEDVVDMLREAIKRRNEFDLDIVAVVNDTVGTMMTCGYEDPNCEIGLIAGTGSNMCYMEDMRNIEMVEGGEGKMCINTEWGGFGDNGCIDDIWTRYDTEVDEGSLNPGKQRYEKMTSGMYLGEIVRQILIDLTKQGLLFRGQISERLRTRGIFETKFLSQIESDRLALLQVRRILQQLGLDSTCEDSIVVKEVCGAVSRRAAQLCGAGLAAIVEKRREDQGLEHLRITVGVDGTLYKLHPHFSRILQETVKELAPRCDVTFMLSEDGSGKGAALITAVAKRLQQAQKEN
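Material: recombinant HKDC1 hexokinase; Amount: HKDC1 at 5 µg/mL; Medium: Tris pH 8.0 buffer with MgCl2, Tween-20, BSA, BME; Schedule: 90 min reaction incubation at room temperature, dark; Technique: coupled resazurin fluorescence, excitation 525 nm, emission 613 nm.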
APOBEC3A inh – human APOBEC3A DNA deaminase inhibition. inhibition, % at 20 µM. recombinant A3A, FAM/TAMRA ssDNA deamination fluorescence. P31941. AID 493011. 0.41% of 330,000 active;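 active = at least 40% inhibition at 20 µM here, with at most 30% in a related deaminase screen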
UBC9 SUMO inh – blocks human SUMOylation mediated by UBC9 | HTRF SUMOylation assay, SAE1/SAE2 + UBC9, in vitro | inhibition, % at 35 µM | P63279 | 0.36% of 290,000 active; in the data active = inhibition above about 50%, passing the limit was not always enough
PfGluPho conf – confirmation of Plasmodium falciparum G6PD inhibitors | shares compounds with PfG6PD inh | recombinant PfGluPho, NADPH-diaphorase-resazurin fluorescence | inhibition, % at 20 µM | 34% of 2,400 active | AID 504753;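 active = inhibition of at least 50% at 20 µM in any single replicate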
Diaphorase 10uM – diaphorase inhibition or oxidation at 10 uM NADPH. shares compounds with PfG6PD inh. diaphorase-coupled resazurin reduction, fluorescence, NADPH 10 uM. inhibition, % at 20 µM. 39% of 820 active;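 active = average inhibition reaching 50% or more with the compound at 20 µM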;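 also: resorufin red fluorescence formed as diaphorase reduces resazurin using NADPH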
Diaphorase 30uM – counter-screen for P. falciparum G6PD inhibitors: diaphorase inhibitors, oxidizers; shares compounds with PfG6PD inh; Diaphorase/resazurin coupled assay, resorufin fluorescence, 30 uM NADPH; inhibition, % at 20 µM; 29% of 820 active; AID 504863;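 active = inhibition averaging 50% or more, tested at 20 µM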
Of the large screens only hits and unclear results are named; the others gave an inactive call (follow-up assays come after a bar, where shown).

O=S(=O)(Oc1ccccc1/C=N/n1cnnc1)c1ccccc1	PfG6PD inh 96 | PfGluPho conf 81 | Diaphorase 10uM 81 | Diaphorase 30uM 63
COc1cccc(-c2c(C(=O)N/N=C/c3ccc(C)o3)nnn2-c2nonc2N)c1	PfG6PD inh 66 | PfGluPho conf 56 | Diaphorase 10uM inactive | Diaphorase 30uM inactive
C=CCn1c(C(c2ccccc2)c2ccccc2)n[nH]c1=S	none
Cc1ccc(C(=O)Nc2scc(-c3ccccc3)c2C(=O)O)cc1	PfG6PD inh 105 (no result: M18AAP inhibitor, UBC9 SUMO inh) | PfGluPho conf inactive
CCCc1cc(=O)[nH]c(SCC(=O)NC2CCCc3ccccc32)n1 (stereo unspecified)	PfG6PD inh 64 | PfGluPho conf inactive
Cc1ccc(Nc2nnc(SCC(=O)c3c(N)n(C4CC4)c(=O)[nH]c3=O)s2)cc1C	PfG6PD inh 64 (no result: M18AAP inhibitor, UBC9 SUMO inh) | PfGluPho conf inactive
CC(=O)CSc1ccc(-c2nc3cc(C)c(C)cc3[nH]2)cn1	PfG6PD inh 67 | PfGluPho conf inactive
Cc1cc(C)cc(OCC(=O)N/N=C/c2ccncc2)c1	none
O=C(COc1ccccc1)Nc1nc(-c2cccnc2)cs1	none (no result: M18AAP inhibitor, UBC9 SUMO inh)
COC(=O)/C(=N/Nc1ccc(C)cc1)N1CCCc2ccccc21	PfG6PD inh 76 | PfGluPho conf inactive
O=C(NCCc1ccc2c(c1)OCCO2)c1cc(F)cc(F)c1	none
Cc1cc([N+](=O)[O-])nn1CCCC(=O)Nc1sc2c(c1C(N)=O)CCCC2	PfG6PD inh 67.0 | PfGluPho conf inactive
O=C(CSc1nnc(N2CCCC2)n1-c1ccccc1Cl)N1CCN(c2ccccn2)CC1	none (no result: M18AAP inhibitor, UBC9 SUMO inh)
O=C(COc1cccc(F)c1)Nc1nc(-c2ccccn2)cs1	PfG6PD inh 62 (no result: M18AAP inhibitor, APOBEC3G inh, HKDC1 inh, APOBEC3A inh, UBC9 SUMO inh) | PfGluPho conf inactive
CC(C)OCCCN1C=C2C(=O)C(C)(OC(=O)CCc3ccccc3)C(=O)C=C2C=C1c1ccc(C#N)cc1 (stereo unspecified)	PfG6PD inh 81.2 (no result: M18AAP inhibitor) | PfGluPho conf inactive
Cc1cc(OC(=O)Cc2cccc3ccccc23)c([N+](=O)[O-])c(=O)[nH]1	none
CCC1(C)Cc2ccccc2-c2nc(NCCO)n(-c3ccc(C)cc3)c(=O)c21 (stereo unspecified)	none
Cc1ccc(CSCCC(=O)NCCc2ccc(Cl)cc2)cc1	none
Cc1ccsc1/C=N/NC(=O)c1sccc1C	none
Cc1ccc2nc(SCC(=O)c3ccc(Cl)cc3)nc(=O)n2c1	none (no result: M18AAP inhibitor, UBC9 SUMO inh)
Nc1nnc(SCC(=O)OCC(=O)Nc2ccccc2)s1	none
CN(C)c1cccc2c1c(NC(=O)c1ccc(Cl)cc1)nn2C	PfG6PD inh 103 | PfGluPho conf 73 | Diaphorase 10uM inactive | Diaphorase 30uM 52
Cc1ccc(-n2ccnc2SCC(=O)O)c(C)c1	none
CC(Sc1nc2ccccc2s1)C(=O)NC1CCCc2ccccc21 (stereo unspecified)	none
O=S(=O)(c1ccccc1)N1CCN=C1SCc1cccc(Cl)c1	PfG6PD inh 82 | PfGluPho conf inactive
Cc1ccc(NC(=O)c2cc(-n3cnnc3)ccc2Cl)cc1	none
COc1c(C)cccc1C(=O)Nc1ccc(N2CCOCC2)c(Cl)c1	PfG6PD inh 68 | PfGluPho conf inactive
Nc1ncnc2[nH]c(=S)[nH]c12	none (no result: M18AAP inhibitor, APOBEC3G inh, APOBEC3A inh, UBC9 SUMO inh)
O=C(CCC(=O)N(CC(=O)NC1CCCCC1)c1ccc(F)cc1)Nc1nccs1	none
Cc1ccc(NC(=O)c2cc(N3C(=O)C=CC3=O)ccc2N2CCOCC2)cc1	PfG6PD inh 80 (no result: APOBEC3G inh, APOBEC3A inh) | PfGluPho conf 96 | Diaphorase 10uM inactive | Diaphorase 30uM inactive
CC(=O)c1sc(NC(=O)c2cnc(Cl)c(Cl)c2)nc1C	PfG6PD inh 62.1 | PfGluPho conf inactive
O=C(Nc1ccccc1C(=O)Nc1nnc(C(F)(F)F)s1)c1ccccc1	PfG6PD inh 74 | PfGluPho conf inactive
CN(CC(=O)Nc1ccc(F)cc1)C(=O)COC(=O)c1nc(Cl)ccc1Cl	none (no result: M18AAP inhibitor, APOBEC3G inh, HKDC1 inh, APOBEC3A inh, UBC9 SUMO inh)
C=C(CN(C)C)C(=O)c1cc(C)ccc1C	PfG6PD inh 79 (no result: M18AAP inhibitor, APOBEC3G inh, APOBEC3A inh, UBC9 SUMO inh) | PfGluPho conf inactive
CN1CC(=O)N(CC(=O)Nc2ccc(N(C)C)cc2)c2ccccc2C1=O	PfG6PD inh 63 | PfGluPho conf inactive
O=C(CN1CCN(c2ccccn2)CC1)Nc1cccc(Cl)c1Cl	none
COc1cccc(CN2CCN(Cc3cc4ccccc4[nH]3)CC2CCO)c1 (stereo unspecified)	none
C=CCSc1nc2sc(C)c(C)c2c(=O)n1CC=C	none
CCOC(=O)c1csc(NC(=O)c2cc(OC)c(OC)c(OC)c2)n1	none
COc1ccc(CC(=O)NCCCCc2ccccc2)cc1OC	none (no result: M18AAP inhibitor, UBC9 SUMO inh)
CCCCn1c(-c2csc(CCC)c2)n[nH]c1=S	none (no result: APOBEC3G inh, APOBEC3A inh)
Cc1nc2ccccn2c1-c1ccnn1S(=O)(=O)c1ccc(F)cc1	PfG6PD inh 76.9 | PfGluPho conf 55.6 | Diaphorase 10uM inactive | Diaphorase 30uM 59.0
Cc1cccc(NC(=O)c2sc3nc(-c4ccccc4)cn3c2C)n1	PfG6PD inh 61 | PfGluPho conf inactive
O=C1C=C(c2ccccc2)C(c2ccccc2)C1O (stereo unspecified)	none (no result: M18AAP inhibitor, APOBEC3G inh, APOBEC3A inh, UBC9 SUMO inh)
N#C/C(=C\c1ccc(N2CCOCC2)o1)c1ccccc1	none
O=C(O)c1cc(-c2ccc(-c3ccc(F)cc3)o2)nc2ccccc12	PfG6PD inh 93 (no result: UBC9 SUMO inh) | PfGluPho conf inactive
Nn1c(CSc2nc3ccccc3o2)nnc1CSc1nc2ccccc2o1	PfG6PD inh 87 | PfGluPho conf 60 | Diaphorase 10uM 56 | Diaphorase 30uM inactive
COc1ccc(NC(C)C(=O)N/N=C/c2cc(Br)ccc2OC)cc1 (stereo unspecified)	PfG6PD inh 86 | PfGluPho conf 62 | Diaphorase 10uM inactive | Diaphorase 30uM inactive
Cc1ccc(NC(=O)c2cc(N3C(=O)C=CC3=O)ccc2Cl)cc1C	PfG6PD inh 77 | PfGluPho conf 81 | Diaphorase 10uM inactive | Diaphorase 30uM inactive
O=S(=O)(Nc1cc(Sc2cccc3cccnc23)c(O)c2ccccc12)c1ccc(F)cc1	PfG6PD inh 98, UBC9 SUMO inh 67 (no result: APOBEC3G inh, APOBEC3A inh) | PfGluPho conf 85 | Diaphorase 10uM inactive | Diaphorase 30uM inactive
Cc1c(C(=O)c2ccc(F)cc2F)c2ccccn2c1CCc1ccccn1	none (no result: M18AAP inhibitor, APOBEC3G inh, HKDC1 inh, APOBEC3A inh, UBC9 SUMO inh)
O=Cc1cn(-c2ccccc2)nc1-c1cc2cc(O)ccc2oc1=O	none (no result: UBC9 SUMO inh)
Nc1c(S(=O)(=O)c2cccs2)c2nc3ccccc3nc2n1CC1CCCO1 (stereo unspecified)	none
COC(=O)NC(=S)Nc1ccc(Oc2ccc(Cl)cc2Cl)c(Cl)c1	PfG6PD inh 82 | PfGluPho conf inactive
Cn1c(=O)cc(Nc2ccc(Cl)cc2)[nH]c1=O	none
Cc1ccc(/C=C/C(=O)Nc2sc(C)c(C)c2C(=O)OC(C)C)o1	PfG6PD inh 59.7 | PfGluPho conf inactive
